Among the data in ChEMBL document CHEMBL1128359, “Dicarboxylic acid dipeptide neutral endopeptidase inhibitors” (J Med Chem, 1995) are inhibition and IC50 values, retold here.

One assay deals with T1, Neprilysin (Rattus norvegicus) (UniProt P07861).
T1 sequence (whole entry): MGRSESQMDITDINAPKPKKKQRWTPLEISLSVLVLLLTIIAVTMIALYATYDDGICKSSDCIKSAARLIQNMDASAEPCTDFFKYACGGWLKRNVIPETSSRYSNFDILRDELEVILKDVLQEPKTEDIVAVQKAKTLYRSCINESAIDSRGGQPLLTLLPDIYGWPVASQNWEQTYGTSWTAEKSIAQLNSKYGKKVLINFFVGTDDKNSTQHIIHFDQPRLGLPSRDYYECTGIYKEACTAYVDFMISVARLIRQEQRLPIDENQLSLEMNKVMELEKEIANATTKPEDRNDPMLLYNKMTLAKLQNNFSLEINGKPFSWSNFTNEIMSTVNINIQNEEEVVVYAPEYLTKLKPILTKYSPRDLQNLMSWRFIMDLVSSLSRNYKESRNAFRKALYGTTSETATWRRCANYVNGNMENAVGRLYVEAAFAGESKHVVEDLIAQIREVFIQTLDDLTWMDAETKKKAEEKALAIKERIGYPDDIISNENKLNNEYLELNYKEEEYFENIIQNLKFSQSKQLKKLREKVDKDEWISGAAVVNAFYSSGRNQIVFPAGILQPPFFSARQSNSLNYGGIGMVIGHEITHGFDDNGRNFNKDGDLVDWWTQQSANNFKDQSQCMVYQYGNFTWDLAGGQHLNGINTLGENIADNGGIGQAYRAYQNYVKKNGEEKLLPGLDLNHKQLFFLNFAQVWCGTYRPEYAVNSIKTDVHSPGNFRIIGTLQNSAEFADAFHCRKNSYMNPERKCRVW
Briefly: The compound was tested in vitro for inhibition of Neutral endopeptidase by using GAAP as substrate. Particulars: concentration not given here. The essentials:
(§1)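 Enzyme source was rat kidney cortex membranes (male Sprague-Dawley), 4.0 μg protein, plus 2.5 μg aminopeptidase M, in 50 mM Tris-HCl pH 7.4. Preincubated with inhibitor 10 min at 25 °C, then GAAP added (final 500 μM) for 25 min at 25 °C. Stopped with fast garnet, colour developed 30 min, OD read at 540 nm. Run in duplicate.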
Regarding `O=C(O)C1CCC(NC(=O)C(Cc2ccccc2)CC(Cc2ccccc2)C(=O)O)CC1` (stereo not drawn), the inhibition (usually the share of the control response that was lost under treatment) is 52%.

On to `O=C(O)CCNC(=O)C(Cc1ccc(-c2nccs2)cc1)CC(Cc1ccc(-c2nccs2)cc1)C(=O)O` (stereo not drawn), for which the inhibition was determined as 43%.

The next assay deals with T2, Neprilysin (Rattus norvegicus, UniProt P07861).
T2 sequence (P07861 whole entry): T1 sequence (whole entry)
As to the kind of experiment: The compound was tested for inhibition of Neutral endopeptidase by using GAAP as substrate.
Conditions: not given
The essentials: as §1
Regarding `O=C(O)CCNC(=O)[C@H](Cc1ccccc1)C[C@@H](Cc1ccccc1)C(=O)O`, half-maximal inhibition (IC50) required 1200 nM.

Take `O=C(O)CCNC(=O)[C@@H](CCC(=O)O)Cc1ccc(-c2ccccc2)cc1`: the IC50 (commonly the concentration at which inhibition is half-maximal) is 155 nM.

A further assay has as its target T2, Neprilysin. Briefly: The compound was tested in vitro for inhibition of Neutral endopeptidase by using Leu enkephalin as substrate.
Conditions: not given
The essentials: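 NEP (30 ng) preincubated 10 min with inhibitor in 50 mM Tris-HCl pH 7.4. Substrate disappearance followed by 6 min isocratic RP-HPLC on a C4 column. Duplicates.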
`O=C(O)CCNC(=O)[C@H](Cc1ccccc1)C[C@@H](Cc1ccccc1)C(=O)O` displayed an IC50 of 9 nM.

For the compound `O=C(O)CCNC(=O)[C@H](Cc1ccc(-c2ccccc2)cc1)NCP(=O)(O)O`, it took 0.81 nM to reach half-maximal inhibition (IC50).

The compound `O=C(O)CCNC(=O)[C@@H](CCC(=O)O)Cc1ccc(-c2ccccc2)cc1` registered an IC50 of 0.7 nM.

The target in a further assay is T2, Neprilysin. As to the kind of experiment: The compound was tested in vitro for inhibition of Neutral endopeptidase by using ANF(atrial natriuretic factor) as substrate.
Conditions: not given
The gist of the method: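 NEP (5.0 μg) preincubated 10 min with inhibitor in 50 mM Tris-HCl pH 7.4. Reaction started with r-ANF (final 20 μM) and run 10 min at 37 °C, then stopped with 0.6% TFA. Substrate loss measured by 3 min isocratic RP-HPLC on a C4 cartridge. Run in duplicate.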
As for `O=C(O)CCNC(=O)[C@H](Cc1ccc(-c2ccccc2)cc1)NCP(=O)(O)O`, the IC50 turned out to be 2 nM.

The next assay concerns the target T2, Neprilysin. As to the kind of experiment: In vitro inhibition of rat neutral endopeptidase by using GAAP as substrate.
Conditions: not given
The essentials: as §1
`CO[C@H](C[C@@H](Cc1ccc(-c2ccccc2)cc1)C(=O)NCCC(=O)O)C(=O)O` (stereo in doubt; 8h) displayed an IC50 above 1000 nM.

Compound `O=C(O)CCNC(=O)[C@H](Cc1ccc(-c2ccccc2)cc1)C[C@@H](Cc1ccc(-c2nccs2)cc1)C(=O)O` came in with a concentration for half-maximal inhibition (IC50) of 19 nM.

Consider `CCCC[C@H](C[C@@H](Cc1ccc(-c2ccccc2)cc1)C(=O)NCC(O)C(=O)O)C(=O)O` (stereo partly drawn), for which the IC50 stood at 21 nM.

In turn, `O=C(O)CCNC(=O)C(Cc1ccc(Oc2ccccc2)cc1)CC(Cc1ccc(Oc2ccccc2)cc1)C(=O)O` (stereo not drawn) had a concentration for half-maximal inhibition (IC50) of 203 nM.

The compound `O=C(O)CCC(=O)N[C@H](Cc1ccccc1)C[C@@H](Cc1ccccc1)C(=O)O` gave an IC50 of 4000 nM.

In the case of `Cc1ccc([C@H](C[C@@H](Cc2ccc(-c3ccccc3)cc2)C(=O)NCCC(=O)O)C(=O)O)cc1`, 54 nM corresponded to half-maximal inhibition (IC50).

`O=C(O)CCNC(=O)C(Cc1ccc(-c2ccccc2)cc1)CC(Cc1ccc(-c2ccccc2)cc1)C(=O)O` (stereo not drawn) registered an IC50 of 49 nM.

On to `CCCC[C@H](C[C@@H](Cc1ccc(-c2ccccc2)cc1)C(=O)NCCC(=O)O)C(=O)O`, for which the half-inhibitory concentration (IC50) came to 66 nM.

For `C[C@H](C[C@@H](Cc1ccc(-c2ccccc2)cc1)NC(=O)CCCCC(=O)O)C(=O)O`, 324 nM corresponded to half-maximal inhibition (IC50).

The compound `O=C(O)CCNC(=O)C(Cc1ccc(-c2nccs2)cc1)CC(Cc1ccc(-c2nccs2)cc1)C(=O)O` (stereo not drawn) had a half-inhibitory concentration (IC50) above 1000 nM.

As for `C[C@H](C[C@@H](Cc1ccc(-c2ccccc2)cc1)NC(=O)CC(=O)O)C(=O)O`, half-maximal inhibition (IC50) required 92 nM.

As to `CO[C@H](C[C@@H](Cc1ccc(-c2ccccc2)cc1)C(=O)NCCC(=O)O)C(=O)O` (stereo in doubt; 8g), the IC50 was found to be 42 nM.

As for `C[C@H](C[C@@H](Cc1ccc(-c2ccccc2)cc1)C(=O)NCCC(=O)O)C(=O)O`, 41 nM corresponded to half-maximal inhibition (IC50).

In the case of `COc1ccc(C[C@H](C[C@@H](Cc2ccc(-c3ccccc3)cc2)C(=O)NCC(O)C(=O)O)C(=O)O)cc1OC` (stereo partly drawn), the half-maximal inhibitory concentration (IC50) was 11 nM.

Compound `O=C(O)CCNC(=O)[C@H](Cc1ccc(-c2ccccc2)cc1)C[C@@H](Oc1ccccc1)C(=O)O` (stereo in doubt; 8f) registered an IC50 above 1000 nM.

As to `C[C@H](C[C@@H](Cc1ccc(-c2ccccc2)cc1)NC(=O)CCCC(=O)O)C(=O)O`, it took 90 nM to reach half-maximal inhibition (IC50).

In turn, `CO[C@H](C[C@@H](Cc1ccc(-c2ccccc2)cc1)NC(=O)CCCC(=O)O)C(=O)O` returned an IC50 of 49 nM.

Compound `O=C(O)C1CCC(NC(=O)C(Cc2ccc(-n3cccc3)cc2)CC(Cc2ccc(-n3cccc3)cc2)C(=O)O)CC1` (stereo not drawn) showed an IC50 of 515 nM.

On to `O=C(O)CCNC(=O)[C@H](Cc1ccc(-c2ccccc2)cc1)C[C@@H](Oc1ccccc1)C(=O)O` (stereo in doubt; 8e), for which it took 44 nM to reach half-maximal inhibition (IC50).

For the compound `COCC[C@H](C[C@@H](Cc1ccc(-c2ccccc2)cc1)C(=O)NCCC(=O)O)C(=O)O`, the IC50 stood at 46 nM.

Consider `O=C(O)CCNC(=O)[C@@H](CCC(=O)O)Cc1ccc(-c2ccccc2)cc1`, for which the IC50 was 155 nM.

In turn, `CC(C)c1ccc(CC(CC(Cc2ccc(C(C)C)cc2)C(=O)NCCC(=O)O)C(=O)O)cc1` (stereo not drawn) showed an IC50 of 489 nM.

`COc1ccc(C[C@H](C[C@@H](Cc2ccc(-c3ccccc3)cc2)C(=O)NCCC(=O)O)C(=O)O)cc1OC` displayed a 50% inhibitory concentration (IC50) of 54 nM.

The compound `O=C(O)CCNC(=O)C(Cc1ccccc1)CC(Cc1ccccc1)C(=O)O` (stereo not drawn) returned an IC50 of 1200 nM.

For the compound `O=C(O)CCNC(=O)C(Cc1ccc(-n2cccc2)cc1)CC(Cc1ccc(-n2cccc2)cc1)C(=O)O` (stereo not drawn), 36 nM corresponded to half-maximal inhibition (IC50).
